Compound activity deposited in PubChem by The Scripps Research Institute Molecular Screening Center.
In the library only some 1.2% were active in any assay of this set; here they are far more common.
procasp7 counter: procaspase-7 activators, primary screen, counter-screen for procaspase-3 activator project, biochemical, absorbance, HTS, human; Caspase-7 (Homo sapiens), P55210; recombinant procaspase-7, Ac-DEVD-pNA absorbance 405 nm; D23A/D198A/D206A triple mutant, cannot self-cleave; scale: DMSO 0, 5 µM enzyme 100; activation, % at 8.5 µM; 0.093% of 330,000 active;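 active = percent activation above the screen-wide mean plus 3 SD, cut at about 25% in these data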
Target sequence (P55210 whole entry D23A/D198A/D206A): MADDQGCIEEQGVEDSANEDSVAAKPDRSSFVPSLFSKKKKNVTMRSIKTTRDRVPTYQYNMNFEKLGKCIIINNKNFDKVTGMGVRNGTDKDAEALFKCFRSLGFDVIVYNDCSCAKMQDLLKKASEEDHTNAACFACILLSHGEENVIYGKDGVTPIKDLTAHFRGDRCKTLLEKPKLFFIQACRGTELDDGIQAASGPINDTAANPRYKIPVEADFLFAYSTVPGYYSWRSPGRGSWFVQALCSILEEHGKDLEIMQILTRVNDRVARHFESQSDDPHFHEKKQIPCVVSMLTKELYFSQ
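System: Procaspase-7 triple mutant (PC-7 D3A); measure: % activation from two-timepoint absorbance difference, scaled to controls; times: 1 h compound preincubation, 2 h substrate cleavage, 25 °C; also added: Ac-DEVD-pNA substrate, 400 µM as added; measured by: Epi-absorbance of released pNA at 405 nm, two timepoints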
PP1 inh: PP1-alpha phosphatase inhibitors, primary screen, counter-screen for PP5 inhibitor project, biochemical, fluorescence, OMFP substrate, single point. purified PP1alpha. inhibition, % at 6.7 µM. 0.9% of 320,000 active;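 active = inhibition above the mean inhibition of all tested compounds plus 3 SD, computed separately for each screening campaign, cut at about 15% in these data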
Target sequence (P62136 whole entry, looked up): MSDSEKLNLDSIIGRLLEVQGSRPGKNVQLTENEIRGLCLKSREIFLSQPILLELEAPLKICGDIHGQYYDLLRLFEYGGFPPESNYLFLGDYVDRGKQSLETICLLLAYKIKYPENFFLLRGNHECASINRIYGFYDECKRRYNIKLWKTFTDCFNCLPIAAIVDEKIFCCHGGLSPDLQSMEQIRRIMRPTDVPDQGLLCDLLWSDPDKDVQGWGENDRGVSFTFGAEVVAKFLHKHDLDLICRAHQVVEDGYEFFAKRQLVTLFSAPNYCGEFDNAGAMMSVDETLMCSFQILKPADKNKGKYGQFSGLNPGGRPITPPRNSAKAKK
PP5 primary: PP5 phosphatase inhibitors, primary screen, biochemical, fluorescence | purified PP5c, OMFP substrate fluorescence | 0.18% of 320,000 active | AID 1987, 2009 | inhibition, % at 6.7 µM | Serine/threonine-protein phosphatase 5 (Homo sapiens), P53041;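 active = inhibition above the campaign's mean inhibition across all tested compounds plus 3 SD, cut at about 9.5% in these data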;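 note: 0% = DMSO only and 100% = 100 µM cantharidin control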
proCasp3 act: activators of human procaspase-3 D3A mutant, primary screen, biochemical, absorbance, PC-3 D3A mutant, single concentration. activation, % at 8.5 µM. recombinant procaspase-3 D3A, Ac-DEVD-pNA absorbance 405 nm. 0.11% of 330,000 active. Caspase-3 (Homo sapiens), P42574;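 active = activation above the mean of all tested compounds plus 3 SD, cut at about 21% in these data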;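 note: 0% = DMSO alone and 100% = DMSO wells spiked with extra 5 µM PC-3 D3A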
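Assay system – Procaspase-3 D3A mutant, all three cleavage aspartates alanine · Controls – DMSO-only low control, 5 µM PC-3 D3A high control · Schedule – 1 h compound preincubation, 2 h substrate hydrolysis at 25 °C · Signal – 405 nm absorbance of p-nitroaniline, reads at 0 and 120 min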
PP1 inh confirm: PP1 phosphatase inhibitors, confirmation, biochemical, fluorescence, OMFP substrate, triplicate; purified PP1alpha; AID 2358, 2010; shares compounds with PP1 inh; 52% of 1,900 active; inhibition, % at 6.7 µM;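 active = mean PP1 inhibition above a set limit taken from the earlier primary screen, cut at about 15% in these data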
PP5 inh counter: PP5 phosphatase inhibition by PP1 hits, confirmation, counter-screen for PP1 inhibitor project, biochemical, fluorescence, triplicate; shares compounds with PP1 inh; purified PP5c, OMFP fluorescence; inhibition, % at 6.7 µM; 4% of 1,900 active;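 active = mean PP5 inhibition over triplicate wells above about 9.5% taken from the earlier PP1 screen, limit read from the data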
The depositor's hits bear a star; · = no result given.

SMILES	procasp7 counter	PP1 inh	PP5 primary	proCasp3 act	PP1 inh confirm	PP5 inh counter
Cc1ccccc1C1C(C#N)=C2N=C(N)c3c(sc4c3CCCCC4)N2C2=C1C(=O)CCC2 (stereo unspecified)	-8	25*	1	-4	18*	9
O=C(Nc1nnc(-c2ccco2)o1)c1ccc(Cl)s1	3	18*	-2	0	3	-2
CCC(=O)N1CCN(c2ccccc2NC(=O)c2ccc(-c3cccc([N+](=O)[O-])c3)o2)CC1	-3	19*	2	0	17*	-2
CC(NS(=O)(=O)OCC(Cl)(Cl)Cl)c1ccc(C(C)(C)C)cc1 (stereo unspecified)	-14	19*	8	12	2	3
CC(/C=C1\SC(=S)N(CCC(=O)Nc2ccccc2O)C1=O)=C\c1ccccc1	-1	14	1	-2	·	·
Clc1ccc(C2[C@H]3CN(Cc4cccnc4)[C@H](c4ccccc4)C34CC2(c2ccccc2)C4)cn1 (stereo partly specified)	0	21*	5	-6	17*	1
O=C1NC[C@@H](Cc2cccc3ccccc23)N(CCCCC2CCCCC2)C1=O	6	21*	5	13	3	2
Cc1nn(Cc2ccc(Cl)cc2Cl)c(C)c1NC(=O)c1ccc(COc2cc(Cl)ccc2Cl)o1	4	12	3	-10	·	·
CN(CC(=O)Nc1ccc(N2CCOCC2)cc1)C(=O)CSc1ccc(Br)cc1	3	-1	3	-3	·	·
CN(Cc1ccc(OC(F)F)cc1)C(=O)c1ccc2c(=O)n3c(nc2c1)CCC3	8	-2	1	-6	·	·
Cc1cc(C(=O)COc2cccnc2[N+](=O)[O-])c(C)n1Cc1cccs1	-43	18*	9.9*	-31	2	1
CC1CC(C)CN(S(=O)(=O)c2ccc(NC(=O)c3ccc(=O)[nH]c3)cc2)C1 (stereo unspecified)	-15	-1	2	6	·	·
COc1ccc(NC(=O)CSc2nc3nc(C)cc(C)c3c(=O)[nH]2)cc1	-13	77*	9	-6	-2	-2
C[C@H](CO)N1C[C@H](C)[C@@H](CN(C)C(=O)Nc2ccc(C(F)(F)F)cc2)Oc2ccc(NS(=O)(=O)c3cn(C)cn3)cc2C1=O	-5	·	·	-2	·	·
CC(=O)NC(c1cc(Cl)c2cccnc2c1O)C1CC1 (stereo unspecified)	11	1	0	4	·	·
CCc1ccc(N=C2NC(=O)/C(=C/c3ccc(OCC(=O)O)cc3)S2)cc1	14	39*	2	4	3	-1
COc1ccc(C(=O)c2oc3nc(C)cc(C)c3c2N)cc1	-13	1	3	-12	·	·
O=C(Nc1nnc(-c2ccc3c(c2)CCCC3)o1)c1ccccc1Cl	-1	25*	3	6	25*	2
CCOc1ccc(CN2CCNC(=O)C2CC(=O)NC2CCCCCC2)cc1 (stereo unspecified)	-1	18*	2	4	-5	-3
S=C(NCc1ccco1)N1CCN(c2nc(-c3ccc(Cl)cc3)cs2)CC1	-6	4	1	-2	·	·
CN1CCN(c2ccccc2NC(=O)c2ccc(-c3cccc([N+](=O)[O-])c3)o2)CC1	-12	0	1	-3	·	·
Cc1cc(C)n(-c2nc(Nc3ccccc3C(F)(F)F)nc(-n3nc(C)cc3C)n2)n1	4	30*	5	2	17*	2
CCCCN(CC)S(=O)(=O)c1ccc(C(=O)Nc2nnc(COC)o2)cc1	3	19*	4	-9	6	-1
Cc1cccc(CCN2CCN=C2Nc2ccccc2)c1	-7	-2	3	-1	·	·
CCOc1ccc(S(=O)(=O)NCCC(=O)NC2CCC(C)CC2)cc1 (stereo unspecified)	-2	·	·	4	·	·
SMILES	procasp7 counter	PP1 inh	PP5 primary	proCasp3 act	PP1 inh confirm	PP5 inh counter
Cc1ccc(Nc2c(-c3ccccn3)nc3cc(C)ccn23)cc1	-12	40*	5	-98	42*	3
Cc1cccc2c1Sc1ccc(Cl)cc1CC2N1CCNCC1 (stereo unspecified)	-8	19*	3	-6	-4	-2
CCCCCCCCC/C(=N\O)c1ccccn1	11	32*	5	-4	28*	-5
O=C(CCN1C(=O)/C(=C/c2ccccc2Cl)SC1=S)NC1C=CS(=O)(=O)C1 (stereo unspecified)	-17	24*	-1	-14	24*	-1
CCCCCCCCCCOC(=O)Cn1c(COc2ccc(OC)cc2)[n+](C)c2ccccc21	8	35*	4	3	2	-1
Cc1cc(-c2csc(NC(=O)C3=COCCO3)n2)c(C)n1C	5	13	-2	2	·	·
Cc1ccc(F)cc1NC(=O)C1C2CCC(O2)C1C(=O)O (stereo unspecified)	0	55*	64*	-6	20*	26*
CC(C)(C)C(=O)N1N=C(c2ccc(NS(C)(=O)=O)cc2)CC1c1cccs1 (stereo unspecified)	-15	23*	8	3	-1	-2
Cc1ccc2c(c1)C(=O)C(=O)N2CCCOc1ccccc1	8	7	0	1	·	·
COC(=O)CCC(=O)OC1(C)C(=O)C2=CN(Cc3ccccc3)C(c3ccc(OC)cc3)=CC2=C(Br)C1=O (stereo unspecified)	-21	21*	10*	-2	9	28*
COc1ccc(C(C)=O)cc1CSCc1cc(C(C)=O)ccc1OC	0	0	1	9	·	·
Cc1ccc(S(=O)(=O)CCC(=O)OCC(=O)c2cc(C)ccc2C)cc1	4	-1	-1	-1	·	·
CC(=O)Nc1ccccc1OCC(=O)c1cc(C)n(Cc2cccs2)c1C	3	3	-1	0	·	·
CCOC(=O)C1=C(C)NC2=C(C(=O)CCC2)C1c1cccs1 (stereo unspecified)	0	0	0	-12	·	·
